Data reported in ChEMBL document CHEMBL1629579, “Correlating echinocandin MIC and kinetic inhibition of fks1 mutant glucan synthases for Candida albicans: implications for interpretive breakpoints” (Antimicrob Agents Chemother, 2009).
Values after ≈ are worked out from the molar mass of the structure shown. Numbered stars: 1 amine (or outer) side, 2 acyl side, 3 side chain; on linkers, the order of the positions; unused ones are H or OH. Bridge positions count the residues as written; N and C are the ends. Square brackets hold non-standard residues; d marks the D form. Peptide text beside a SMILES is read from it. * marks the point of attachment. pTerphenylCO(4''-OnC5H11) = CCCCCOc1ccc(-c2ccc(-c3ccc(C(=O)*)cc3)cc2)cc1; Orn(4R-OH,5R-OH) = O=C([C@H](C[C@@H](O)[C@@H](O)N[*:3])N[*:1])[*:2]; hTyr(3S-OH,4S-OH) = N[C@H](C(=O)O)[C@H](O)[C@@H](O)c1ccc(O)cc1; Pro(3S-OH,4S-Me) = C[C@H]1CN[C@H](C(=O)O)[C@H]1O; Hyp = O=C(O)[C@@H]1C[C@@H](O)CN1

What was measured:
[1] = tested on: Candida albicans; experiment: Antimicrobial activity against Candida albicans SC5314 by M27-A3 method; format: functional
Outline: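 Broth microdilution per CLSI M27-A3 in RPMI 1640, with and without 50% human serum, in triplicate. C. krusei ATCC 6258 and C. parapsilosis ATCC 22019 served as quality-control strains. MIC reported as arithmetic mean of three repetitions on separate days.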

[2] = tested on: Candida albicans; experiment: Antimicrobial activity against Candida albicans 36082 by M27-A3 method in presence of 50% human serum; format: functional
Outline: (§1)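 Broth microdilution per CLSI M27-A3 in RPMI 1640, done in triplicate on three separate days. Each strain was tested with and without 50% human serum. C. krusei ATCC 6258 and C. parapsilosis ATCC 22019 served as QC strains. Arithmetic means are reported, and geometric means were used for comparison.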

[3] = tested on: Candida albicans; experiment: Antimicrobial activity against Candida albicans 3107 by M27-A3 method; format: functional; outline: as §1
[4] = tested on: Candida albicans; experiment: Antimicrobial activity against Candida albicans 119 harboring FKS1 T1921C mutant gene and FKS1 hotspot1 F641L mutant gene by M27-A3 method in presence of 50% human serum; format: functional; outline: as §1
[5] = tested on: Candida albicans; experiment: Antimicrobial activity against Candida albicans 177 harboring FKS1 T1922C mutant gene and FKS1 hotspot1 F641S mutant gene by M27-A3 method; format: functional; outline: as §1
[6] = tested on: Candida albicans; experiment: Antimicrobial activity against Candida albicans 177 harboring FKS1 T1922C mutant gene and FKS1 hotspot1 F641S mutant gene by M27-A3 method in presence of 50% human serum; format: functional; outline: as §1
[7] = tested on: Candida albicans; experiment: Antimicrobial activity against Candida albicans 2762 harboring FKS1 T1922C mutant gene and FKS1 hotspot1 F641S mutant gene by M27-A3 method in presence of 50% human serum; format: functional; outline: as §1
[8] = tested on: Candida albicans; experiment: Antimicrobial activity against Candida albicans 5415 harboring FKS1 T1933C mutant gene and FKS1 hotspot1 S645P mutant gene by M27-A3 method; format: functional; outline: as §1
[9] = tested on: Candida albicans; experiment: Antimicrobial activity against Candida albicans 5415 harboring FKS1 T1933C mutant gene and FKS1 hotspot1 S645P mutant gene by M27-A3 method in presence of 50% human serum; format: functional; outline: as §1
[10] = tested on: Candida albicans; experiment: Antimicrobial activity against Candida albicans 89 harboring FKS1 C1934A mutant gene and FKS1 hotspot1 S645Y mutant gene by M27-A3 method; format: functional; outline: as §1
[11] = tested on: Candida albicans; experiment: Antimicrobial activity against Candida albicans 85 harboring FKS1 C1934T mutant gene and FKS1 hotspot1 S645F mutant gene by M27-A3 method; format: functional; outline: as §1
[12] = tested on: Candida albicans; experiment: Antimicrobial activity against Candida albicans 85 harboring FKS1 C1934T mutant gene and FKS1 hotspot1 S645F mutant gene by M27-A3 method in presence of 50% human serum; format: functional; outline: as §1
[13] = tested on: Candida albicans; experiment: Antimicrobial activity against Candida albicans 122 harboring FKS1 C1946A mutant gene and FKS1 hotspot1 P649H mutant gene by M27-A3 method; format: functional; outline: as §1
[14] = tested on: Candida albicans; experiment: Antimicrobial activity against Candida albicans 90 harboring FKS1 G4082R mutant gene and FKS1 hotspot2 R1361R/H mutant gene by M27-A3 method; format: functional; outline: as §1
[15] = tested on: Candida albicans; experiment: Antimicrobial activity against Candida albicans 90 harboring FKS1 G4082R mutant gene and FKS1 hotspot2 R1361R/H mutant gene by M27-A3 method in presence of 50% human serum; format: functional; outline: as §1
[16] = tested on: Candida albicans; experiment: Antimicrobial activity against Candida albicans A15-10 harboring FKS1 T1933C mutant gene and FKS1 hotspot1 S645P mutant gene by M27-A3 method; format: functional; outline: as §1
[17] = Inhibition of Candida albicans 3107 1,3-beta-D-glucan synthase subunit FKS1p
Outline: (§2)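 Enzyme is product-entrapped 1,3-β-D-glucan synthase, enriched from membranes of each strain grown at 37°C with shaking in YPD broth to early stationary phase. Filtration polymerization assay uses [3H]UDPG, started by adding enzyme and run 60 min at 25°C. Echinocandins are added as serial dilutions, with 1% DMSO controls for anidulafungin. IC50 is from a variable-slope sigmoidal fit; values are triplicate arithmetic means.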

[18] = Inhibition of Candida albicans 3795 1,3-beta-D-glucan synthase subunit FKS1p; outline: as §2
[19] = Inhibition of Candida albicans 2762 1,3-beta-D-glucan synthase subunit FKS1p T1922C mutant; outline: as §2
[20] = Inhibition of Candida albicans 85 1,3-beta-D-glucan synthase subunit FKS1p C1934T mutant; outline: as §2
[21] = Inhibition of Candida albicans 149 1,3-beta-D-glucan synthase subunit FKS1p G1942T mutant; outline: as §2
[22] = Inhibition of Candida albicans 122 1,3-beta-D-glucan synthase subunit FKS1p C1946A mutant; outline: as §2
[23] = Inhibition of Candida albicans 194 1,3-beta-D-glucan synthase subunit FKS1p C1934T/G4082R mutant; outline: as §2
[24] = Inhibition of Candida albicans A15 1,3-beta-D-glucan synthase subunit FKS1p T1933Y mutant; outline: as §2
[25] = Inhibition of Candida albicans A15-10 1,3-beta-D-glucan synthase subunit FKS1p T1933C mutant; outline: as §2
[26] = tested on: Candida albicans SC5314; experiment: Activity at Candida albicans SC5314 1,3-beta-D-glucan synthase subunit FKS1p
Outline: (§3)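 Glucan synthase from cells grown at 37°C with vigorous shaking to early stationary phase in YPD. Membrane enzyme enriched by product entrapment. Serial echinocandin dilutions; ANF controls held 1% DMSO. Reaction started by adding enzyme, run 60 min at 25°C in a filtration polymerization assay, stopped on ice. IC50 from a variable-slope sigmoidal fit; means of three repetitions on separate days.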

[27] = tested on: Candida albicans; experiment: Activity at Candida albicans 3795 1,3-beta-D-glucan synthase subunit FKS1p; outline: as §3
[28] = tested on: Candida albicans; experiment: Activity at Candida albicans 2762 1,3-beta-D-glucan synthase subunit FKS1p T1922C mutant
Outline: (§4)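 Product-entrapped 1,3-β-D-glucan synthase from cells grown in YPD at 37°C to early stationary phase. Wells held 50 mM HEPES pH 7.5, 10% glycerol, 1.5 mg/ml BSA, 25 mM KF, 1 mM EDTA, 25 μM GTP-γ-S, 1 μg enzyme and [3H]UDPG (0.015–2 mM). Reactions ran 60 min at 25°C. Vmax and Km came from Lineweaver-Burke plots, in triplicate.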

[29] = tested on: Candida albicans; experiment: Activity at Candida albicans 205 1,3-beta-D-glucan synthase subunit FKS1p T1933C mutant; outline: as §4
[30] = tested on: Candida albicans; experiment: Activity at Candida albicans 89 1,3-beta-D-glucan synthase subunit FKS1p C1934A mutant; outline: as §4
[31] = tested on: Candida albicans; experiment: Activity at Candida albicans 121 1,3-beta-D-glucan synthase subunit FKS1p G4082A mutant; outline: as §4
[32] = tested on: Candida albicans; experiment: Activity at Candida albicans 90 1,3-beta-D-glucan synthase subunit FKS1p G4082R mutant; outline: as §4

Compound: CCCCCOc1ccc(-c2ccc(-c3ccc(C(=O)N[C@H]4C[C@@H](O)[C@@H](O)NC(=O)[C@@H]5[C@@H](O)[C@@H](C)CN5C(=O)[C@H]([C@@H](C)O)NC(=O)[C@H]([C@H](O)[C@@H](O)c5ccc(O)cc5)NC(=O)[C@@H]5C[C@@H](O)CN5C(=O)[C@H]([C@@H](C)O)NC4=O)cc3)cc2)cc1 [ANIDULAFUNGIN] ({pTerphenylCO(4''-OnC5H11)}-[Orn(4R-OH,5R-OH)]T[Hyp][hTyr(3S-OH,4S-OH)]T[Pro(3S-OH,4S-Me)]; lactam 1-C)
- MIC [1]: 0.08 µg/mL (≈ 0.0702 µM)
- MIC [2]: 0.12 µg/mL
- MIC [3]: 0.03 µg/mL (≈ 0.0263 µM)
- MIC [4]: 2 µg/mL
- MIC [5]: 0.83 µg/mL (≈ 0.728 µM)
- MIC [6]: 4 µg/mL
- MIC [7]: 4 µg/mL
- MIC [8]: 2 µg/mL (≈ 1.75 µM)
- MIC [9]: 8 µg/mL
- MIC [10]: 2 µg/mL (≈ 1.75 µM)
- MIC [11]: 2 µg/mL (≈ 1.75 µM)
- MIC [12]: 8 µg/mL
- MIC [13]: 0.67 µg/mL (≈ 0.588 µM)
- MIC [14]: 0.25 µg/mL (≈ 0.219 µM)
- MIC [15]: 4 µg/mL
- MIC [16]: 4 µg/mL (≈ 3.51 µM)
- IC50 [17]: 0.00312 µg/mL (≈ 0.00274 µM)
- Ki [17]: 0.00167 µg/mL (≈ 0.00146 µM)
- IC50 [18]: 0.00676 µg/mL (≈ 0.00593 µM)
- Ki [18]: 0.0167 µg/mL (≈ 0.0146 µM)
- IC50 [19]: 1.085 µg/mL (≈ 0.952 µM)
- Ki [19]: 4.48127 µg/mL (≈ 3.93 µM)
- IC50 [20]: 0.787 µg/mL (≈ 0.69 µM)
- Ki [20]: 0.44593 µg/mL (≈ 0.391 µM)
- IC50 [21]: 0.0933 µg/mL (≈ 0.0818 µM)
- Ki [21]: 0.17055 µg/mL (≈ 0.15 µM)
- IC50 [22]: 0.491 µg/mL (≈ 0.431 µM)
- Ki [22]: 0.64607 µg/mL (≈ 0.567 µM)
- IC50 [23]: 0.782 µg/mL (≈ 0.686 µM)
- Ki [23]: 0.29924 µg/mL (≈ 0.262 µM)
- IC50 [24]: 0.1287 µg/mL (≈ 0.113 µM)
- IC50 [25]: 0.901 µg/mL (≈ 0.79 µM)
- Ki [25]: 2.5637 µg/mL (≈ 2.25 µM)
- Km [26]: 125 µM
- Vmax [26]: 6.72 nmol/min
- Km [27]: 88 µM
- Vmax [27]: 6.63 nmol/min
- Km [28]: 108 µM
- Vmax [28]: 3.57 nmol/min
- Km [29]: 116 µM
- Vmax [29]: 5.54 nmol/min
- Km [30]: 61 µM
- Vmax [30]: 2.51 nmol/min
- Km [31]: 129 µM
- Vmax [31]: 4.41 nmol/min
- Km [32]: 31 µM
- Vmax [32]: 2.36 nmol/min
